The list is not random: actives were taken first. Their share in the collection is about 1.6%.
NR2E3 ag-1: agonists of human nuclear receptor NR2E3; Q9Y5X4; GST-NR2E3/biotin-RetCOR TR-FRET, 1536-well; inhibition of corepressor binding, % at 4.78 µM; 320,000 compounds, 0.12% hits; AID 2300;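 active = percent inhibition above the cutoff of mean plus 3 SD of all tested compounds, set per screening campaign, cut at about 20% in these data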;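 also: 0% = DMSO wells and 100% = biotin wells as full block of FRET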
Target sequence (Q9Y5X4 whole entry, looked up): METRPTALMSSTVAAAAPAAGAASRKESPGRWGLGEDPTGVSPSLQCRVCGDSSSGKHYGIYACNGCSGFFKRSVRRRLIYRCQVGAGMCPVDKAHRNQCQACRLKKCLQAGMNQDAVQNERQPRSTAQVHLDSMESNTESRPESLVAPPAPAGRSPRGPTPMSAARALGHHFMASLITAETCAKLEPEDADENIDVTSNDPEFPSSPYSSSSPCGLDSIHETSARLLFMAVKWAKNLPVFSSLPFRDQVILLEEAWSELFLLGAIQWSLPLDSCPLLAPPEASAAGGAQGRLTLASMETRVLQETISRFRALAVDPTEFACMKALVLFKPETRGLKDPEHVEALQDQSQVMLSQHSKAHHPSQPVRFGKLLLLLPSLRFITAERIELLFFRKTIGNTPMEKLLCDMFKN
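Format: 1536-well format; test system: GST-NR2E3 and biotin-RetCOR proteins; read-out basis: percent inhibition of TR-FRET ratio; timing: 5 h incubation at 4 °C; detection: time-resolved FRET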
PG9 binder: PG9 antibody binding by small molecule | inhibition, % at 6.7 µM | TR-FRET gp120-PG9 antibody binding | AID 624416 | 360,000 compounds, 0.43% hits; in the data active = inhibition above about 8.5%
PKA-R1A act: PKA-R1A complex activation | P00514+P68181 | PKA-R1A dissociation, Cy5-IP20 fluorescence polarization; scaled: DMSO 0%, 113 µM cGMP 100% | activation, % at 11.4 µM | 340,000 compounds, 0.083% hits | AID 504707;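 active = percent activation above the mean of all tested compounds plus 3 SD, cut at about 19% in these data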;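 also: higher means more PKAc released from R1A so a rise in polarization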
NR1D1 modulator: modulates human Rev-erb alpha binding to DNA | P20393 | Rev-erbα–FITC-DNA binding, fluorescence polarization, 90 min | activity, % at 10 µM | 370,000 compounds, 0.79% hits | AID 1259318;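 active = activity above about 14%, limit read from the data; passing the limit was not always enough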;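 also: 0% = DMSO wells with 35 nM protein and 100% = DMSO wells with 750 nM protein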
NR2E3 ag-2: human photoreceptor-specific nuclear receptor agonism. 360,000 compounds, 0.35% hits. Q9Y5X4. CHO-S Gal4-NCOR/VP16-NR2E3 two-hybrid, luciferase. inhibition of corepressor binding, % at 3.98 µM;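 active = inhibition above the mean of all tested compounds plus 3 SD, cut at about 70% in these data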;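 also: 0% = DMSO with NR2E3 transfected cells and 100% = cells lacking NR2E3 construct; higher means lower luciferase signal from less NR2E3 corepressor binding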
PKA-R2B activ: PKA-R2B complex activation; P22694+P31323; PKA-R2B holoenzyme dissociation, Cy5-IP20 fluorescence polarization; R2B truncated from residue 108, S112A mutant; 0% DMSO only, 100% 113 µM cGMP; 340,000 compounds, 0.079% hits; activation, % at 11.4 µM;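 active = activation above a cutoff set at the mean over all compounds plus 3 SD, cut at about 18% in these data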;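 also: higher means more holoenzyme dissociation and a rise in polarization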
NR2E3 ag confirm: NR2E3 agonism confirmed in two-hybrid assay. AID 624378. CHO-S mammalian two-hybrid NR2E3-NCOR, luciferase luminescence. inhibition, % at 3.98 µM. shares compounds with NR2E3 ag-2. 2,300 compounds, 51% hits;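 active = average inhibition above a cutoff equal to the mean inhibition of all tested compounds plus one SD, cut at about 70% in these data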;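 also: 0% = DMSO in NR2E3 cells and 100% = DMSO in cells lacking NR2E3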
GAL4-VP16 luc: counter-screen for NR2E3 agonists: GAL4-VP16 reporter inhibitors; shares compounds with NR2E3 ag-2; CHO-S GAL4-VP16 luciferase reporter, luminescence; inhibition, % at 3.98 µM; 2,300 compounds, 29% hits; AID 624379;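 active = mean inhibition above a cutoff equal to the average over all tested compounds plus one standard deviation, cut at about 70% in these data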;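 also: luciferase from a UAS reporter driven by GAL4-VP16 transactivation; 0% = DMSO with VP16-transfected cells and 100% = DMSO with cells lacking VP16; higher means less reporter light so more repression of VP16 activity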
Starred values were filed as active, the others as inactive; nt = no result given.

SMILES	NR2E3 ag-1	PG9 binder	PKA-R1A act	NR1D1 modulator	NR2E3 ag-2	PKA-R2B activ	NR2E3 ag confirm	GAL4-VP16 luc
COC(CNC(=O)[C@H](Cc1ccccc1)NC1(C(=O)NC2CCCCC2)CCCC1)OC	nt	nt	nt	7.6	nt	nt	nt	nt
CC[C@@]1(O)C(=O)OCc2c1cc1n(c2=O)Cc2cc3c(N)cccc3nc2-1	-6.8	-13.4	-7.0	-17.6	81.9*	-8.7	87.6*	41.4
CC[C@@H](C(=O)[C@@H](C)[C@@H](O)[C@H](C)CCc1ccc(C)c(O)c1C(=O)O)[C@H]1O[C@](CC)([C@H]2CC[C@](O)(CC)[C@H](C)O2)C[C@@H]1C	1.5	-1.1	-9.1	0.2	103.5*	15.3	97.7*	90.7*
CCCCCCCCN1C(=O)[C@@H](CC(=O)NCCCN2CCCC2=O)C[C@@]2(C(=O)OC)C1=C[C@H](C(C)(C)C)O[C@@H]2C	nt	-0.8	nt	-3.8	nt	nt	nt	nt
Cc1nnsc1C(=O)NC1CCCc2c1cnn2-c1ccc(C(C)(C)C)cc1 (configuration not stated)	-0.2	0.7	0.6	2.1	93.0*	6.1	78.2*	74.6*
CCCCCCC[C@@H](C/C=C/CCC(=O)N(C)C/C(=C/Cl)C/C(=C\C(=O)N1C[C@H](O)CC1=O)OC)OC	nt	-1.2	-8.7	5.7	62.0	-9.0	62.0	52.7
O=c1c2cc3cc(Cl)ccc3nc2ncn1CCc1c[nH]c2ccccc12	nt	nt	nt	6.0	nt	nt	nt	nt
COc1ccc(-c2nc3ncccn3c2Nc2ccccc2)cc1	-4.2	-3.8	2.4	-4.4	-33.5	-7.8	nt	nt
Cc1ccc2[nH]c3c(N4CCN(Cc5ccc6c(c5)OCO6)CC4)ncnc3c2c1	nt	1.8	nt	nt	nt	nt	nt	nt
CCCCCCCCN1C(=O)[C@@H](CC(=O)N2CCOCC2)C[C@@]2(C(=O)OC)C1=C[C@H](C(C)C)O[C@@H]2C1CC1	nt	nt	nt	6.6	nt	nt	nt	nt
COc1cc2nc(=S)n3[nH]c(COc4ccccc4C)nc3c2cc1OC	5.6	-2.1	-9.8	-2.9	-10.8	-3.2	nt	nt
Cc1nn(C)c(C)c1/C=C/C(=O)c1ccc(Cl)cc1Cl	2.9	-0.8	-10.9	7.2	75.7*	-2.5	99.6*	85.0*
O=C(OCCCN1CCC2(CCCCC2)C1=O)c1ccccc1	nt	nt	nt	4.5	nt	nt	nt	nt
CCOc1ccc(C(=O)NCc2ccco2)cc1	5.9	-2.8	-5.0	-3.8	-38.8	-4.6	nt	nt
O=C(c1cccs1)N1CC[C@H]2[C@H](CCCN2Cc2ccc(F)cc2)C1	nt	nt	nt	1.3	nt	nt	nt	nt
Cc1ccc(-c2nnc(SCC(=O)c3ccc(O)c(O)c3)n2-c2ccc(Cl)cc2)cc1	nt	nt	nt	1.4	nt	nt	nt	nt
CCC[C@H]1[C@@H](NC(=O)c2ccc(Cl)cc2)CC[C@@]23CCCN2C(=O)CCC[C@@H]13	nt	nt	nt	-3.9	nt	nt	nt	nt
CCC(=O)c1cn(CC(=O)O)c2ccccc12	1.7	-1.8	4.5	-4.7	0.1	-3.3	nt	nt
COCCCNC(=S)N/N=C/c1ccccc1O	3.0	-2.6	-0.6	-1.5	73.8*	7.0	-37.1	-11.4
Cc1ccc(S(=O)(=O)NCc2ccncc2)cc1	-1.5	0.7	-11.3	-2.3	74.1*	2.5	71.5*	67.8
COc1ccc(C2C3=C(CC(C)(C)CC3=O)Nc3cc4c(cc32)OCO4)cc1 (configuration not stated)	3.5	0.0	-14.5	1.4	-32.8	-15.4	nt	nt
COC1=C[C@H](C(=O)NCc2ccccn2)[C@H](C)[C@@H](c2ccccc2)CC1=O	nt	nt	nt	5.0	nt	nt	nt	nt
Cn1nc(CC(=O)NCc2ccc(C(F)(F)F)cc2)c2ccccc2c1=O	2.9	0.7	-15.3	-7.4	67.4	-9.6	91.3*	78.8*
O=c1oc(-c2cccc(Cl)c2)nc2c1cnn2-c1ccccc1	2.2	1.3	5.5	0.1	-13.7	-5.1	nt	nt
CC(=O)Nc1nnc(SCc2ccc(F)cc2)s1	-1.0	-1.3	-1.4	-2.1	-45.9	-1.7	nt	nt
SMILES	NR2E3 ag-1	PG9 binder	PKA-R1A act	NR1D1 modulator	NR2E3 ag-2	PKA-R2B activ	NR2E3 ag confirm	GAL4-VP16 luc
Cc1ccc(S(=O)(=O)NCCC2=CCCCC2)cc1C(N)=O	-0.9	-1.3	2.8	1.8	75.0*	8.5	83.8*	62.0
CC(C)(C)c1ccc(CC(=O)N2CCC2(C)C(=O)Nc2ccc3[nH]ncc3c2)cc1 (configuration not stated)	nt	-0.3	nt	-7.5	57.0	nt	36.8	44.9
CCOC(=O)CC[C@H]1CC[C@]2(CCCN(C(=O)c3ccco3)C2)O1	nt	nt	nt	-1.9	nt	nt	nt	nt
Cc1ccc(Nc2nc(NCc3ccccc3)nc3ccsc23)c(C)c1	nt	1.1	nt	3.2	56.5	nt	42.2	50.1
COC(=O)[C@]12C[C@H](CC(=O)NCc3ccc(C)o3)C(=O)N(Cc3ccc4c(c3)OCO4)C1=C[C@H](C(C)(C)C)O[C@@H]2C	nt	-0.5	nt	10.5	nt	nt	nt	nt
O=C(C1=C(O)C(=O)N(CC2CCCO2)C1c1ccccc1Cl)c1ccco1 (configuration not stated)	13.3	6.8	2.4	-6.7	-23.2	-4.8	nt	nt
COc1ccc(C2C(C(=O)N3CCC(C)CC3)CC(=O)N2c2ccc(OC)cc2)cc1 (configuration not stated)	nt	nt	nt	-0.1	nt	nt	nt	nt
NC[C@H]1O[C@H](O[C@H]2[C@H](O)[C@@H](O[C@H]3O[C@H](CO)[C@@H](O)[C@H](N)[C@H]3O)[C@H](N)C[C@@H]2N)[C@H](N)[C@@H](O)[C@@H]1O	nt	nt	nt	-6.0	nt	nt	nt	nt
CC(C)(C)[C@H]1C=C(C(=O)Nc2ccccc2)O[C@@H](OCCCCO)C1	-0.1	-0.8	0.4	-3.1	65.3	-9.6	-2.5	-48.3
COc1ccc(-c2nc(SCc3ccc(C#N)cc3)[nH]c(=O)c2C#N)cc1	-2.8	-1.5	-0.3	-3.3	-18.8	1.9	nt	nt
Cc1cccc(-n2ncc3c2CCCC3NC(=O)C2(C(N)=O)CC2)c1C (configuration not stated)	-0.5	-1.3	-1.6	-2.3	77.7*	-7.5	77.5*	66.9
COc1ccc(S(=O)(=O)NCc2cccnc2)cc1OC	-1.1	-0.5	0.9	-0.3	6.5	1.1	nt	nt
CCN(C(=O)COC(=O)c1ccc(Cl)cc1N)C1CCCCC1	1.1	2.2	-8.1	-7.5	-1.5	-10.9	nt	nt
CCN(C(=O)CSc1cc(-c2ccccc2)c2ccc(OC)cc2n1)C1CCS(=O)(=O)C1 (configuration not stated)	3.8	1.6	-11.2	-2.6	-50.5	-8.2	nt	nt
CCOc1ccc(S(=O)(=O)n2cnc3cc(C)c(C)cc32)cc1	1.4	2.4	-5.1	3.0	65.8	6.5	83.3*	76.0*
CCOC(=O)c1c(-c2cccs2)csc1NC(C)=O	2.8	1.3	-10.9	3.9	-28.7	-12.6	nt	nt
Cc1ccc(NC(=O)[C@H]2CC(=O)O[C@@H]2c2ccccc2)cc1C	nt	nt	nt	1.1	nt	nt	nt	nt
